# In PubChem BioAssay:
# The source made the active and inactive calls.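 Rule for the calls, unless noted: active = GFP response above 150% of the DMSO level; inconclusive = fewer than 70 events counted for a yeast strain; inactive = the rest.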
# Key:
# [1] = hit retest on RPL19A-GFP reporter strain – cell-based, S. cerevisiae, flow cytometry, cherry picks, mother/daughter gates, confirmation (AID 2270;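 active = GFP response below 50% of the DMSO control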); conditions: 3 h, at 10 µM, stronger effect = lower value, 100 = same GFP as DMSO wells
# [2] = yeast TOR pathway reporter LAP4-GFP change – cell-based, cherry picks, flow cytometry, mother/daughter gates, confirmation (AID 2271;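 active = GFP response above 150% of the DMSO control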;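 note: ratio of sample to DMSO plate mean so 100% equals DMSO level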); conditions: S. cerevisiae LAP4-GFP strain, 3 h, at 10 µM, stronger effect = higher value, 100 means same as DMSO control
# How it was run: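 System: GFP-fusion yeast strain | Input: Yeast cells seeded at OD600 of 0.2 | Technique: HT flow cytometry, GFP fluorescence channel | Read-out: % GFP response vs DMSO | Dosing: Single test-compound dose, 10 µM final | Controls: Positive rapamycin (400 ng/mL), negative DMSO | Times: 3 h treatment at 30 °C with rotation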
# [3] = TOR pathway reporter MEP2-GFP, retest of hits – S. cerevisiae, flow cytometry GFP, cherry picks, confirmation (AID 2272;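 active = GFP response above 150% of the DMSO control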;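 note: ratio of well signal to plate DMSO mean so 100% equals DMSO level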); conditions: S. cerevisiae MEP2-GFP strain, 3 h, at 10 µM, stronger effect = higher value
# [4] = yeast AGP1-GFP fluorescence change, single-dose – cell-based, flow cytometry, S. cerevisiae, cherry picks, confirmation (AID 2273);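 note: median GFP channel fluorescence over the whole cell population gate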; conditions: S. cerevisiae AGP1-GFP strain, 3 h, at 10 µM
# [5] = TOR pathway CIT2 reporter hit retest – S. cerevisiae, GFP fusion, cherry picks, mother/daughter gates, confirmation (AID 2274); conditions: S. cerevisiae CIT2-GFP strain, flow cytometry, 3 h, at 10 µM, stronger effect = higher value
# [6] = measured here: daughter cell gate
# [7] = measured here: mother cell gate
# [8] = measured here: daughter cell gate response
# [9] = measured here: mother cell gate response
SMILES,GFP response vs DMSO [1],"GFP response vs DMSO [1, 6]","GFP response vs DMSO [1, 7]",GFP response relative to DMSO [2],"GFP response relative to DMSO [2, 8]","GFP response relative to DMSO [2, 9]",GFP response vs DMSO [3],"GFP response, % of DMSO [4]","GFP response, % of DMSO [5]","GFP response, % of DMSO [5, 6]","GFP response, % of DMSO [5, 7]"
COc1ccc(NC2=C(Cl)C(=O)N(CCc3ccccc3)C2=O)cc1,98.7% (inactive),99.3%,99.2%,97.7% (inactive),99.3%,96.5%,104% (inactive),103% (inactive),102% (inactive),102%,103%
COc1ccc(-c2nnc(NC(=O)c3ccc([N+](=O)[O-])o3)o2)c(OC)c1,101% (inactive),100%,101%,95.4% (inactive),92.8%,96.1%,100% (inactive),98% (inactive),105% (inactive),105%,103%
O=C1CC(Sc2nnc(-c3ccccc3O)o2)C(=O)N1c1ccccc1 (stereo not drawn),95.1% (inactive),98.3%,93.1%,104% (inactive),101%,105%,101% (inactive),104% (inactive),106% (inactive),103%,106%
COc1ccc(C(=O)/C(=C/O)N=Nc2ccc(F)cc2)cc1,99.1% (inactive),97.8%,98.6%,106% (inactive),89.3%,109%,102% (inactive),91.4% (inactive),83.5% (inactive),85.3%,80.5%
Cc1nnc(NC(=O)c2nc(S(=O)(=O)Cc3ccccc3C)ncc2Cl)s1,97.1% (inactive),96.4%,94.4%,98.9% (inactive),99%,97.4%,99.3% (inactive),98.2% (inactive),97.2% (inactive),97.6%,96%
COC(=O)Nc1c(-c2ccccc2)nc2ccc(C)cn12,101% (inactive),98.7%,102%,96.2% (inactive),97.2%,98.3%,102% (inactive),103% (inactive),104% (inactive),101%,107%
COc1ccc(-c2sc(C(=O)c3ccc(Cl)cc3Cl)cc2CC(=O)O)cc1,96% (inactive),95.9%,95.8%,130% (inactive),127%,131%,122% (inactive),101% (inactive),104% (inactive),105%,104%
CCCc1[nH]nc2c1C(c1cc(OC)cc(OC)c1)C(C#N)=C(N)O2 (stereo not drawn),101% (inactive),99.8%,101%,103% (inactive),100%,106%,102% (inactive),100% (inactive),95.2% (inactive),93.2%,95.5%
O=C(/C=C/c1ccccc1[N+](=O)[O-])c1ccccc1Br,92.9% (inactive),94.8%,89.1%,161% (active),139%,180%,101% (inactive),104% (inactive),90.9% (inactive),95.2%,82.8%
CSC(SC)=C(C#N)C(=O)c1ccccc1,102% (inactive),98.6%,99.8%,128% (inactive),117%,129%,103% (inactive),96.3% (inactive),93% (inactive),92%,93.2%
Oc1ccc(-c2csc(-c3ccccc3)n2)cc1O,97% (inactive),93.2%,96.5%,124% (inactive),120%,129%,101% (inactive),96% (inactive),93.4% (inactive),93.7%,90.8%
COc1cc(C(=O)ON=C2C3CC4CC(C3)CC2C4)cc(OC)c1OC,97.4% (inactive),97.6%,95.6%,108% (inactive),102%,111%,107% (inactive),61.1% (inactive),145% (inactive),136%,147%
Clc1ccc(OCCn2cnc3ccccc32)c(Cl)c1,87.5% (inactive),82.3%,89.4%,134% (inactive),123%,142%,89.9% (inactive),92.7% (inactive),82.6% (inactive),80.7%,84.3%
CCc1noc(C)c1C(=O)Nc1nc(-c2ccc(Cl)cc2Cl)c(C)s1,98.8% (inactive),99.1%,98.8%,98.8% (inactive),99.3%,97.5%,99.5% (inactive),102% (inactive),96.4% (inactive),96.4%,94.5%
COc1cc(C(O)P(=O)(OCC(C)C)OCC(C)C)cc(OC)c1OC (stereo not drawn),99.5% (inactive),99.8%,99.7%,100% (inactive),102%,98.5%,104% (inactive),100% (inactive),101% (inactive),100%,99.1%
CCOC(=O)C1=C(C)N=C2SC(C(=O)OC)=CC(=O)N2C1c1ccc(F)cc1 (stereo not drawn),103% (inactive),101%,100%,119% (inactive),110%,124%,91.3% (inactive),90.2% (inactive),96.5% (inactive),94.8%,94.4%
Cc1ccc(N2C(=O)C3C4C=CC(CNC(=S)N5CCN(c6cccc(C)c6)C(C)C5)(O4)C3C2=O)cc1 (stereo not drawn),97.3% (inactive),97.3%,96.7%,92.9% (inactive),92.9%,94.4%,103% (inactive),103% (inactive),100% (inactive),97.6%,100%

SMILES,GFP response vs DMSO [1],"GFP response vs DMSO [1, 6]","GFP response vs DMSO [1, 7]",GFP response relative to DMSO [2],"GFP response relative to DMSO [2, 8]","GFP response relative to DMSO [2, 9]",GFP response vs DMSO [3],"GFP response, % of DMSO [4]","GFP response, % of DMSO [5]","GFP response, % of DMSO [5, 6]","GFP response, % of DMSO [5, 7]"
Cn1cc([N+](=O)[O-])c(C(=O)Nc2nc(-c3ccc(Cl)cc3)cs2)n1,97.8% (inactive),97%,96.5%,102% (inactive),97.5%,102%,106% (inactive),95.5% (inactive),100% (inactive),97.6%,99.3%
CCOc1ccc(CNC(=O)CCC(=O)N2Cc3cccc(OC)c3Oc3ncccc32)cc1,98.2% (inactive),98.6%,99.8%,97.9% (inactive),99.2%,96.1%,100% (inactive),96.6% (inactive),101% (inactive),101%,99.7%
CC(C)(C)NC(=O)c1ccccc1-c1nc(-c2ccccc2Cl)no1,94.8% (inactive),95.9%,93.2%,99.5% (inactive),99.1%,99.4%,107% (inactive),97.3% (inactive),93% (inactive),92%,93.2%
CCc1noc(C)c1C(=O)Nc1nc(-c2ccc(Cl)cc2Cl)cs1,95.6% (inactive),95.6%,94%,97.7% (inactive),96%,97.4%,103% (inactive),96.1% (inactive),94.4% (inactive),97.6%,93.8%
N#C/C(=C\c1ccccn1)c1nc2ccccc2s1,170% (inactive),158%,172%,584% (active),464%,589%,1020% (active),205% (active),506% (active),433%,496%
O=C(Nc1ccccc1)c1ccccc1O,96.7% (inactive),97.3%,95.6%,114% (inactive),107%,114%,99.3% (inactive),97.3% (inactive),93.1% (inactive),95.8%,92.6%
Cc1cc(O)c(C(=O)/C=C/c2ccc(C(C)C)cc2)c(=O)o1,95.4% (inactive),93.9%,96.6%,104% (inactive),104%,106%,96.2% (inactive),100% (inactive),98.3% (inactive),99.1%,97.3%
O=C(OCc1ccco1)c1ccc(S(=O)(=O)N2CCCCC2)cc1,101% (inactive),97.9%,101%,98.2% (inactive),97.5%,98.4%,99% (inactive),96.1% (inactive),102% (inactive),99.2%,91.9%
Cc1nnc(NC(=O)c2nc(S(=O)(=O)Cc3ccccc3)ncc2Cl)s1,95.1% (inactive),96.7%,93.7%,96.5% (inactive),99%,98.4%,99.3% (inactive),103% (inactive),104% (inactive),103%,104%
CCCCC(=O)NNC(=S)NC(=O)c1ccc(C)cc1,116% (inactive),111%,111%,249% (active),204%,233%,134% (inactive),100% (inactive),119% (inactive),114%,110%
Cc1ccc(NC(=S)N/N=C/c2c(C)[nH]c3ccccc23)cc1,97.4% (inactive),97%,97.9%,101% (inactive),93.6%,104%,104% (inactive),90.1% (inactive),104% (inactive),108%,100%
CN(CCCS(=O)(=O)[O-])c1ccc(/C=C/c2ccc3ccccc3[n+]2C)cc1,101% (inactive),100%,101%,102% (inactive),102%,104%,111% (inactive),99.6% (inactive),106% (inactive),106%,106%
Cc1ccc(C2CC(c3cccs3)=NN2S(=O)(=O)c2ccc(C)cc2)cc1 (stereo not drawn),101% (inactive),100%,102%,98.2% (inactive),97.5%,97.3%,109% (inactive),99% (inactive),98.8% (inactive),97.4%,98.1%
CC(C)(C)C1=CC=C(C(C)(C)C)C(=O)C1=O,102% (inactive),102%,99.7%,136% (inactive),131%,136%,104% (inactive),98.7% (inactive),104% (inactive),104%,96.8%
O=C(Nc1cc(Sc2ccccn2)cc([N+](=O)[O-])c1)c1ccc(Cl)cc1,99% (inactive),99.6%,99.2%,99.2% (inactive),101%,97.2%,100% (inactive),97.4% (inactive),101% (inactive),101%,99.7%
CCN(CC)CCNC(=O)Cn1c(-c2ccccn2)nc2ccccc21,99.5% (inactive),98.1%,99.6%,96.2% (inactive),98.7%,98.3%,100% (inactive),94.3% (inactive),97.8% (inactive),96.5%,97.7%
